Measured values taken from ChEMBL document CHEMBL3739416, “Discovery of a marine-derived bis-indole alkaloid fascaplysin, as a new class of potent P-glycoprotein inducer and establishment of its structure-activity relationship” (Eur J Med Chem, 2016).
Calls of active or inactive are those of the source. No cut-off for these calls is given here.

Tests used:
[1] = Thermodynamic aqueous solubility of the compound in stimulated intestinal fluid; assay type: ADME; conditions: simulated intestinal fluid; read-out: Therm_solubility
LS180 [2] = test: Induction of P-glycoprotein in human LS180 cells assessed as accumulation of intracellular rhodamine-123 at 125 nM after 48 hrs by fluorescence assay relative to control; assay type: cell-based
How it was run: (§1)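 LS-180 colorectal cells, seeded at 2 × 10⁴ per well, were grown 24 h and then exposed to compound for 48 h, with 0.1% final DMSO. Rifampicin at 10 µM served as the reference inducer. Cells were held in HANKS buffer for 40 min, then loaded with Rh123 for 90 min and washed four times in cold PBS. Lysis was 1 h in 0.1% Triton X-100/0.2 N NaOH. Read-out was intracellular Rh123 per total protein, expressed as % of untreated control. Values are the mean ± SD of three experiments.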

LS180 [3] = test: Induction of P-glycoprotein in human LS180 cells assessed as accumulation of intracellular rhodamine-123 at 62.5 nM after 48 hrs by fluorescence assay relative to control; assay type: cell-based; how it was run: as §1
[4] = Thermodynamic aqueous solubility of the compound in water; assay type: physicochemical; conditions: read-out: Therm_solubility
LS180 [5] = test: Induction of P-glycoprotein expression in human LS180 cells at 1 uM by Western blot analysis relative to control; assay type: cell-based
LS180 [6] = test: Induction of P-glycoprotein in human LS180 cells assessed as accumulation of intracellular rhodamine-123 at 250 nM after 48 hrs by fluorescence assay relative to control; assay type: cell-based; how it was run: as §1
LS180 [7] = test: Induction of P-glycoprotein in human LS180 cells assessed as accumulation of intracellular rhodamine-123 at 500 nM after 48 hrs by fluorescence assay relative to control; assay type: cell-based; how it was run: as §1
LS180 [8] = test: Induction of P-glycoprotein in human LS180 cells assessed as accumulation of intracellular rhodamine-123 at 1 uM after 48 hrs by fluorescence assay relative to control; assay type: cell-based; how it was run: as §1
[9] = Cytotoxicity against human LS180 cells assessed as cell viability at 10 uM after 48 hrs by MTT assay relative to control; assay type: cell-based; conditions: read-out: Activity
How it was run: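 LS-180 cells were seeded at 1 × 10⁴ per well, allowed 24 h, then treated with compound. MTT dye was added 4 h before the end. Formazan was dissolved in DMSO and absorbance read at 570 nm. Viability was expressed relative to the untreated control, taken as 100%.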

[10] = Thermodynamic aqueous solubility of the compound in phosphate buffer saline; assay type: physicochemical; conditions: read-out: Therm_solubility
[11] = Thermodynamic aqueous solubility of the compound in stimulated gastric fluid; assay type: ADME; conditions: simulated gastric fluid; read-out: Therm_solubility
LS180 [12] = test: Induction of P-glycoprotein in human LS180 cells assessed as accumulation of intracellular rhodamine-123 at 5 uM after 48 hrs by fluorescence assay; assay type: cell-based; how it was run: as §1
[13] = Cytotoxicity against HGF cells assessed as cell viability after 48 hrs by MTT assay; assay type: cell-based; conditions: Homo sapiens
How it was run: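 Normal human gingival fibroblasts grown in MEM with 1% non-essential amino acids, 10% FCS, penicillin G and streptomycin at 37 °C, 5% CO2. Seeded at 1 × 10⁴ cells/well for 24 h, then compound-treated. MTT added 4 h before the end, formazan dissolved in DMSO, absorbance read at 570 nm. Viability expressed relative to untreated control set as 100%.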

LS180 [14] = test: Induction of P-glycoprotein in human LS180 cells assessed as accumulation of intracellular rhodamine-123 at 10 uM after 48 hrs by fluorescence assay relative to control; assay type: cell-based; how it was run: as §1

SMILES | Activity (LS180 [8]) | viability at 48 h, 10 µM [9] | Activity (LS180 [12]) | further results
O=C1c2cc(F)c(F)cc2-[n+]2ccc3c([nH]c4ccccc43)c21.[Cl-] | 49.6% | 63.5% | – | solubility thermodynamic [1]: < 5 µg/mL; Activity (LS180 [2]): 33.8%; Activity (LS180 [3]): 35.5%; solubility thermodynamic [4]: > 1500 µg/mL; fold change (FC) (LS180 [5]): 4; Activity (LS180 [6]): 35.3%; Activity (LS180 [7]): 30.6%; solubility thermodynamic [10]: 80 µg/mL; solubility thermodynamic [11]: 80 µg/mL
O=C(c1ccc(Cl)c(Cl)c1Cl)c1nccc2c1[nH]c1ccccc12 | 104% | 84.9% | – | –
C[n+]1ccc2c([nH]c3ccccc32)c1C(=O)c1ccccc1Cl | 71.4% | 69.7% | – | –
C[n+]1ccc2c([nH]c3ccccc32)c1C(=O)c1ccccc1 | 75.2% | 77.5% | – | –
O=C(c1c[nH]c2ccccc12)N1CCc2c([nH]c3ccccc23)C1 | – | – | inactive | –
Clc1ccc(CN2CCc3c([nH]c4ccccc34)C2)s1 | – | – | inactive | –
O=C(c1ccccc1Br)c1nccc2c1[nH]c1ccccc12 | 105% | 80.3% | – | –
O=C(c1ccccc1F)c1nccc2c1[nH]c1ccccc12 | 101% | 98.4% | – | –
O=C(c1ccc(Br)o1)N1CCc2c([nH]c3ccccc23)C1 | – | – | inactive | –
O=C(c1ccc2ccccc2n1)N1CCc2c([nH]c3ccccc23)C1 | – | – | inactive | –
c1ccc2nc(CN3CCc4c([nH]c5ccccc45)C3)ccc2c1 | – | – | inactive | –
O=C1c2ccccc2-[n+]2ccc3c([nH]c4ccccc43)c21.[Cl-] [FASCAPLYSIN CHLORIDE] | 57.6% | 57.5% | – | solubility thermodynamic [1]: > 1500 µg/mL; Activity (LS180 [2]): 39.3%; Activity (LS180 [3]): 42.9%; solubility thermodynamic [4]: > 1500 µg/mL; IC50 [13]: 4 µM; Activity (LS180 [6]): 43.7%; Activity (LS180 [7]): 34.5%; solubility thermodynamic [10]: > 1500 µg/mL; solubility thermodynamic [11]: > 1500 µg/mL
O=C1c2c(Cl)cccc2-[n+]2ccc3c([nH]c4ccccc43)c21 | 59.2% | 63.4% | – | –
C[n+]1ccc2c([nH]c3ccccc32)c1C(=O)c1ccccc1Br.[I-] | 70.1% | 69.1% | – | solubility thermodynamic [1]: 800 µg/mL; Activity (LS180 [2]): 41.8%; Activity (LS180 [3]): 80%; solubility thermodynamic [4]: 800 µg/mL; fold change (FC) (LS180 [5]): 8; Activity (LS180 [6]): 42.3%; Activity (LS180 [7]): 33.6%; solubility thermodynamic [10]: 800 µg/mL; solubility thermodynamic [11]: 800 µg/mL
O=C(c1cc2ccccc2o1)N1CCc2c([nH]c3ccccc23)C1 | – | – | inactive | –
c1ccc2[nH]c(CN3CCc4c([nH]c5ccccc45)C3)nc2c1 | – | – | inactive | –
O=C(c1cc(Cl)ccc1Cl)c1nccc2c1[nH]c1ccccc12 | 103% | 69.6% | – | –
O=C(N1CCOCC1)N1CCc2c([nH]c3ccccc23)C1 | – | – | inactive | –
C[n+]1ccc2c([nH]c3ccccc32)c1C(=O)c1ccccc1F | 79% | 69.8% | – | –
O=[N+]([O-])c1ccc(CN2CCc3c([nH]c4ccccc34)C2)o1 | – | – | inactive | –
O=C(c1ccccc1)c1nccc2c1[nH]c1ccccc12 | 94.6% | 67.5% | – | –
O=C(c1ccc([N+](=O)[O-])s1)N1CCc2c([nH]c3ccccc23)C1 | – | – | inactive | –
O=C1c2cc(F)c(Cl)cc2-[n+]2ccc3c([nH]c4ccccc43)c21 | 55.5% | 36.8% | – | –
COc1ccc(C(=O)c2nccc3c2[nH]c2ccccc23)c(OC)c1 | 108% | 82.2% | – | –
O=C(c1cnccn1)N1CCc2c([nH]c3ccccc23)C1 | – | – | inactive | –

SMILES | Activity (LS180 [8]) | viability at 48 h, 10 µM [9] | Activity (LS180 [12]) | further results
O=C1c2ccc(Cl)c(Cl)c2-[n+]2ccc3c([nH]c4ccccc43)c21 | 57.8% | 57.4% | – | –
C[n+]1ccc2c([nH]c3ccccc32)c1C(=O)c1c[nH]c2ccccc12 | 77.6% | 69.1% | – | –
O=C(c1c[nH]c2ccccc12)c1nccc2c1[nH]c1ccccc12 | 99.4% | 78.7% | – | –
O=C(c1cc(F)c(F)cc1Cl)c1nccc2c1[nH]c1ccccc12 | 112% | 81.9% | – | –
Cc1ccsc1C(=O)N1CCc2c([nH]c3ccccc23)C1 | – | – | inactive | –
O=C1c2cc(Cl)ccc2-[n+]2ccc3c([nH]c4ccccc43)c21 | 58.7% | 67.9% | – | –
Cc1noc(C)c1CN1CCc2c([nH]c3ccccc23)C1 | – | – | inactive | –
O=C(c1ccc(-c2ccccc2)cc1)N1CCc2c([nH]c3ccccc23)C1 | – | – | inactive | –
O=C(c1ccc(-c2cc(C(F)(F)F)ccc2Cl)o1)N1CCc2c([nH]c3ccccc23)C1 | – | – | inactive | –
CN1CCN(C(=O)N2CCc3c([nH]c4ccccc34)C2)CC1 | – | – | inactive | –
O=C1c2ccc(Cl)cc2-[n+]2ccc3c([nH]c4ccccc43)c21 | 57.1% | 66.2% | – | –
O=C(c1ccc(C(F)(F)F)cc1)c1nccc2c1[nH]c1ccccc12 | 107% | 106% | – | –
c1ccc2c(CN3CCc4c([nH]c5ccccc45)C3)c3ccccc3cc2c1 | – | – | inactive | –
c1ccc2c3c([nH]c2c1)CN(Cc1ccncc1)CC3 | – | – | inactive | –
Cc1ncsc1C(=O)N1CCc2c([nH]c3ccccc23)C1 | – | – | inactive | –
O=C(c1ccc(-c2cccc([N+](=O)[O-])c2)o1)N1CCc2c([nH]c3ccccc23)C1 | – | – | inactive | –
CO[C@H]1/C=C/O[C@@]2(C)Oc3c(C)c(O)c4c(O)c(c(/C=N/N5CCN(C)CC5)c(O)c4c3C2=O)NC(=O)/C(C)=C\C=C\[C@H](C)[C@H](O)[C@@H](C)[C@@H](O)[C@@H](C)[C@H](OC(C)=O)[C@@H]1C | – | – | – | Activity (LS180 [14]): 67.1%
c1ccc2cc(CN3CCc4c([nH]c5ccccc45)C3)ccc2c1 | – | – | inactive | –
C[n+]1ccc2c([nH]c3ccccc32)c1C(=O)c1ccc(C(F)(F)F)cc1 | 78.5% | 75.7% | – | –
O=C1NCCN1C(=O)N1CCc2c([nH]c3ccccc23)C1 | – | – | inactive | –
O=C(c1cc(F)c(Cl)cc1Cl)c1nccc2c1[nH]c1ccccc12 | 106% | 92.4% | – | –
O=C(c1ccccc1Cl)c1nccc2c1[nH]c1ccccc12 | 105% | 89.4% | – | –
O=C(c1ccc(Cl)cc1Cl)c1nccc2c1[nH]c1ccccc12 | 97.3% | 98.8% | – | –
O=C(c1c(F)cccc1Cl)c1nccc2c1[nH]c1ccccc12 | 89.6% | 60.1% | – | –
